Laboratory results: ChEMBL document CHEMBL1132961 (J Med Chem, 2000)

Assays:
[1] = Concentration which elicits cytotoxicity in 50% of uninfected human lymphocyte derived CEM cells; assay type: cell-based, CCRF-CEM; details: uninfected CCRF-CEM cells, read-out: TC50 (the source's name)
Summary of the method: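 Cytotoxicity measured in uninfected human lymphocyte-derived CEM cells by XTT protocol.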

[2] = test system: Human immunodeficiency virus 1; assay: Effective concentration at which 50% of the HIV-IIIB-infected human lymphocyte-derived CEM cells protected from HIV-1 infection; details: Human immunodeficiency virus 1, CCRF-CEM
[3] = target: Human immunodeficiency virus type 1 protease (Human immunodeficiency virus 1, UniProt Q72874); assay: Activity of potent nonpeptidic inhibitor against protease
Summary of the method: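 Incubated with 40 µM His-Lys-Ala-Arg-Val-Leu-(p-NO₂-Phe)-Glu-Ala-Nle-Ser-NH₂ in 1.0% DMSO, pH 6.2 MES buffer (DTT, NaCl, EDTA, PEG 8000) for 60 min at 37 °C, then TFA quench. Substrate and product separated by reverse-phase HPLC, read at 220 nm. % control = conversion with inhibitor / conversion without × 100; IC50 derived.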

Row | Structure (SMILES) | CC50 [1] | EC50 [2] | IC50 [3]
1 | Cc1cc(SC2=C(O)OC(CCc3ccc(N)cc3)(C(C)C)CC2=O)c(C(C)(C)C)cc1OS(=O)(=O)N(C)C (centres undefined) | 64000 nM | 800 nM | 
2 | Cc1cc(SC2=C(O)OC(CCc3ccc(O)cc3)(C(C)C)CC2=O)c(C(C)(C)C)cc1NS(=O)(=O)c1ccccn1 (centres undefined) | > 100000 nM | 4100 nM | 2.6 nM
3 | Cc1cc(SC2=C(O)OC(CCc3ccc(O)cc3)(C3CCCCC3)CC2=O)c(C(C)(C)C)cc1OS(=O)(=O)c1ccccc1 (centres undefined) | 59000 nM | > 59000 nM | 131 nM
4 | Cc1cc(SC2=C(O)OC(C)(CCc3ccc(O)cc3)CC2=O)c(C(C)(C)C)cc1OS(=O)(=O)c1ccc(F)cc1 (centres undefined) | 100000 nM | 6300 nM | 16.9 nM
5 | Cc1cc(SC2=C(O)OC(C)(CCc3ccc(O)cc3)CC2=O)c(C(C)(C)C)cc1NS(=O)(=O)Cn1ccnc1 (centres undefined) | > 100000 nM | 58000 nM | 1.9 nM
6 | CC(=O)Nc1ccc(S(=O)(=O)Nc2cc(C(C)(C)C)c(SC3=C(O)OC(C)(CCc4ccc(O)cc4)CC3=O)cc2C)cc1 (centres undefined) | > 100000 nM | 55000 nM | 
7 | Cc1cc(SC2=C(O)OC(CCc3ccc(O)cc3)(C(C)C)CC2=O)c(C(C)(C)C)cc1NS(=O)(=O)c1ccc(Cl)cc1 (centres undefined) | 66000 nM | 1600 nM | 5.3 nM
8 | Cc1cc(SC2=C(O)OC(CCc3ccccc3)(C(C)C)CC2=O)c(C(C)(C)C)cc1NS(=O)(=O)c1cccnc1 (centres undefined) | 76000 nM | 1600 nM | 3.5 nM
9 | Cc1cc(SC2=C(O)OC(CCc3ccc(O)cc3)(C(C)C)CC2=O)c(C(C)(C)C)cc1OS(=O)(=O)N(C)C (centres undefined) | 70000 nM |  | 
10 | CCNS(=O)(=O)Oc1cc(C(C)(C)C)c(SC2=C(O)OC(CCc3ccc(N)cc3)(C(C)C)CC2=O)cc1C (centres undefined) | 83000 nM | 700 nM | 
11 | Cc1cc(SC2=C(O)OC(CCc3ccc(O)cc3)(C(C)C)CC2=O)c(C(C)(C)C)cc1OS(=O)(=O)c1ccccn1 (centres undefined) | 84000 nM | 700 nM | 5 nM
12 | Cc1cc(SC2=C(O)OC(CCc3ccccc3)(C(C)C)CC2=O)c(C(C)(C)C)cc1OS(=O)(=O)c1ccccn1 (centres undefined) | 65000 nM | 1400 nM | 6.7 nM
13 | Cc1cc(SC2=C(O)OC(CCc3ccc(N)cc3)(C(C)C)CC2=O)c(C(C)(C)C)cc1OS(=O)(=O)c1ccc(C#N)cc1 (centres undefined) | 53000 nM | 400 nM | 1.3 nM
14 | Cc1cc(SC2=C(O)OC(CCc3ccc(O)cc3)(C3CCCC3)CC2=O)c(C(C)(C)C)cc1NS(=O)(=O)c1ccccc1 (centres undefined) | 67000 nM | 2500 nM | 8.6 nM
15 | Cc1cc(SC2=C(O)OC(C)(CCc3ccc(O)cc3)CC2=O)c(C(C)(C)C)cc1NS(=O)(=O)c1ccc(-c2cccs2)cc1 (centres undefined) | > 100000 nM | 5600 nM | 6.3 nM
16 | Cc1cc(SC2=C(O)OC(CCc3ccc(N)cc3)(C(C)C)CC2=O)c(C(C)(C)C)cc1OS(=O)(=O)c1cccs1 (centres undefined) | 66000 nM | 6000 nM | 18.5 nM
17 | Cc1cc(SC2=C(O)OC(CCc3ccc(O)cc3)(C3CCCCC3)CC2=O)c(C(C)(C)C)cc1OS(=O)(=O)c1ccc(C#N)cc1 (centres undefined) | 29000 nM | 2600 nM | 21 nM
18 | Cc1cc(SC2=C(O)OC(CCc3ccc(O)cc3)(C3CCCCC3)CC2=O)c(C(C)(C)C)cc1OS(=O)(=O)c1ccc(F)cc1 (centres undefined) | 66000 nM | 9500 nM | 29 nM
19 | Cc1cc(SC2=C(O)OC(C)(CCc3ccc(O)cc3)CC2=O)c(C(C)(C)C)cc1NS(=O)(=O)c1ccc(C#N)cc1 (centres undefined) | > 100000 nM | 5000 nM | 2.1 nM
20 | Cc1cc(SC2=C(O)OC(CCc3ccc(N)cc3)(C(C)C)CC2=O)c(C(C)(C)C)cc1OS(=O)(=O)c1cccnc1 (centres undefined) | 66000 nM | 2200 nM | 4.1 nM
21 | CCNS(=O)(=O)Oc1cc(C(C)(C)C)c(SC2=C(O)OC(CCc3ccc(O)cc3)(C(C)C)CC2=O)cc1C (centres undefined) | > 100000 nM | 1000 nM | 
22 | Cc1cc(SC2=C(O)OC(CCc3ccc(O)cc3)(C(C)C)CC2=O)c(C(C)(C)C)cc1N (centres undefined) | 92000 nM | 1000 nM | 
